# According to ChEMBL document CHEMBL1275388, “Discovery and synthesis of novel luteolin derivatives as DAT agonists” (Bioorg Med Chem, 2010):
# Biological target: Sodium-dependent dopamine transporter (Rattus norvegicus, UniProt P23977)
# Experiment: Agonist activity at rat DAT expressed in CHO cells
# Format: functional, cell-based
# Outline: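 CHO cell lines constructed to stably express DAT were used to measure DAT agonistic activity, reported as EC50.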
# Chain of Sodium-dependent dopamine transporter (P23977 whole entry): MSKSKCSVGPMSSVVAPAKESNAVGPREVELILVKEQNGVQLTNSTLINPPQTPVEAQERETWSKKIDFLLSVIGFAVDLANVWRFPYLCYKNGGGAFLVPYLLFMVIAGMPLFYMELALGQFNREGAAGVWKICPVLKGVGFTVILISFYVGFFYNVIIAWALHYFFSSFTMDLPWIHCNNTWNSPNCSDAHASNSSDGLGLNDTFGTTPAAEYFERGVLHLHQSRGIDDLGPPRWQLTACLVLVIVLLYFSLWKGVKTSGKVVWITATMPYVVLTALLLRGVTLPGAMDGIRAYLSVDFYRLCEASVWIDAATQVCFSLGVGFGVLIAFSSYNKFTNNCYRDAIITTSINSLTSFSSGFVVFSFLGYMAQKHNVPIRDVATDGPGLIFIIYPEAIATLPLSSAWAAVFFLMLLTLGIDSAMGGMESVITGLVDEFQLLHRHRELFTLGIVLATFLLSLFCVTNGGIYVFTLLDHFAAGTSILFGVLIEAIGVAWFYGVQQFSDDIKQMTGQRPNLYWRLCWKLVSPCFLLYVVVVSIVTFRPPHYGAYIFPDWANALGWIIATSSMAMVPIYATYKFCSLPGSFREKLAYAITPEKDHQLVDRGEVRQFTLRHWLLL
row,SMILES,EC50
1,CCOc1cc(-c2cc(=O)c3c(O)cc(O)cc3o2)ccc1O,12.9 µM
2,COc1cc(OC)c2c(=O)cc(-c3ccc(O)c(O)c3)oc2c1,3.42 µM
3,CC(C)Oc1cc(O)cc2oc(-c3ccc(O)c(O)c3)cc(=O)c12,5.43 µM
4,CC(C)C(=O)Oc1cc(O)c2c(=O)cc(-c3ccc(O)c(O)c3)oc2c1,1.38 µM
5,CCC(=O)Oc1cc(O)c2c(=O)cc(-c3ccc(O)c(O)c3)oc2c1,1.7 µM
6,Cc1ccc(C(=O)Oc2cc(O)cc3oc(-c4ccc(O)c(O)c4)cc(=O)c23)cc1,6.92 µM
7,O=c1cc(-c2ccc(O)c(O)c2)oc2cc(O)cc(OCCCCc3ccccc3)c12,2.59 µM
8,CCCC(=O)Oc1cc(O)c2c(=O)cc(-c3ccc(O)c(O)c3)oc2c1,1.69 µM
9,O=C(Oc1cc(O)cc2oc(-c3ccc(O)c(O)c3)cc(=O)c12)c1ccccc1,11.2 µM
10,CC(C)C(=O)Oc1cc(O)cc2oc(-c3ccc(O)c(O)c3)cc(=O)c12,0.046 µM
11,O=c1cc(-c2ccc(O)c(O)c2)oc2cc(O)cc(O)c12 [LUTEOLIN],1.45 µM
12,CC(C)CCC(=O)Oc1cc(O)cc2oc(-c3ccc(O)c(O)c3)cc(=O)c12,2.71 µM

# Results, then the compound that gave them:
row,EC50,SMILES
1,3.07 µM,CCCOc1cc(O)cc2oc(-c3ccc(O)c(O)c3)cc(=O)c12
2,4.58 µM,CCCCCCOc1cc(O)cc2oc(-c3ccc(O)c(O)c3)cc(=O)c12
3,4.8 µM,CC(C)COc1cc(O)cc2oc(-c3ccc(O)c(O)c3)cc(=O)c12
4,4.35 µM,COc1cc(O)cc2oc(-c3ccc(O)c(O)c3)cc(=O)c12
5,2.4 µM,CCCCOc1cc(O)cc2oc(-c3ccc(O)c(O)c3)cc(=O)c12
6,33 µM,CCCCCCCCCCOc1cc(O)cc2oc(-c3ccc(O)c(O)c3)cc(=O)c12
7,5.37 µM,CC(=O)Oc1cc(O)cc2oc(-c3ccc(O)c(O)c3)cc(=O)c12
8,0.869 µM,CCCCC(=O)Oc1cc(O)cc2oc(-c3ccc(O)c(O)c3)cc(=O)c12
9,3.43 µM,CC(C)CCOc1cc(O)cc2oc(-c3ccc(O)c(O)c3)cc(=O)c12
10,16.5 µM,CCCCCCCCOc1cc(O)cc2oc(-c3ccc(O)c(O)c3)cc(=O)c12
11,8.56 µM,CCCCCCCC(=O)Oc1cc(O)cc2oc(-c3ccc(O)c(O)c3)cc(=O)c12
12,31 µM,CCC(=O)Oc1cc(O)cc2oc(-c3ccc(O)c(O)c3)cc(=O)c12
13,1.82 µM,CCCC(=O)Oc1cc(O)cc2oc(-c3ccc(O)c(O)c3)cc(=O)c12
14,2.21 µM,CCOc1cc(O)cc2oc(-c3ccc(O)c(O)c3)cc(=O)c12
